Test results from ChEMBL document CHEMBL1143592, “N-terminal sugar conjugation and C-terminal Thr-for-Thr(ol) exchange in radioiodinated Tyr3-octreotide: effect on cellular ligand trafficking in vitro and tumor accumulation in vivo” (J Med Chem, 2005).

How the values were obtained:
[1] = molecular target: T1, Somatostatin receptor type 2 (Homo sapiens, UniProt P30874); assay: In vitro inhibition of [125I][Leu8,D-Trp22,Tyr25] somatostatin 28 binding to human somatostatin receptor type 2 expressed in CCL39 cells; (n=3); format: cell-based
[2] = molecular target: Somatostatin receptor type 3 (Homo sapiens, UniProt P32745); assay: In vitro inhibition of [125I][Leu8,D-Trp22,Tyr25] somatostatin 28 binding to human somatostatin receptor type 3 expressed in CCL39 cells; (n=3); format: cell-based
[3] = molecular target: Somatostatin receptor type 4 (Homo sapiens, UniProt P31391); assay: In vitro inhibition of [125I][Leu8,D-Trp22,Tyr25] somatostatin 28 binding to human somatostatin receptor type 4 expressed in CCL39 cells; (n=3); format: cell-based
How it was run: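 Membrane pellets from CCL39 cells stably expressing hsst4 were sectioned onto slides for receptor autoradiography. Full displacement of the universal somatostatin radioligand used unlabeled peptide at 0.1–1000 nM, with somatostatin 28 run in parallel at the same concentrations. Values are mean ± SD.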

[4] = molecular target: Somatostatin receptor type 5 (Homo sapiens, UniProt P35346); assay: In vitro inhibition of [125I][Leu8,D-Trp22,Tyr25] somatostatin 28 binding to human somatostatin receptor type 5 expressed in CHO-K1 cells; (n=3); format: cell-based
[5] = molecular target: Somatostatin receptor type 1 (Homo sapiens, UniProt P30872); assay: In vitro inhibition of [125I][Leu8,D-Trp22,Tyr25] somatostatin 28 binding to human somatostatin receptor type 1 expressed in CHO-K1 cells; (n=3); format: cell-based
[6] = molecular target: Somatostatin receptor type 2 (Rattus norvegicus) (UniProt P30680); assay: In vivo tumor accumulation was determined in nude mice bearing rat pancreatic AR42J tumor cell expressed with somatostatin receptor type 2;60 min p.i.; (n=3-5); format: functional, organism-based; settings: AR-42J
How it was run: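 Female Swiss nu/nu mice, 6–8 weeks, were inoculated s.c. in the flank with (2.5–5) × 10⁶ AR42J cells in serum-free RPMI 1640 and used after 10 days (tumors 150–500 mg). About 370 kBq of radioiodinated peptide in 100 µL PBS pH 7.4 was given i.v. into the tail vein. Tumor was excised 60 min p.i. and gamma-counted; results are % ID/g.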

[7] = molecular target: T1, Somatostatin receptor type 2; assay: Relative effective concentration against human somatostatin receptor type 2 expressed in CHO cells; (n=3); format: cell-based; settings: cho
How it was run: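 Dual-tracer internalization in CHO cells stably expressing N-terminally tagged hsst2 (90000–120000 cells/well, plated the day before). Acid wash at pH 5 removed surface-bound activity; nonspecific uptake was taken with 5 µM TOC; triplicates. EC50 is expressed relative to [125I]TOC.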

[8] = tested as the 123I-labelled form

Somatostatin receptor type 2 (Rattus norvegicus), sequence (P30680 whole entry): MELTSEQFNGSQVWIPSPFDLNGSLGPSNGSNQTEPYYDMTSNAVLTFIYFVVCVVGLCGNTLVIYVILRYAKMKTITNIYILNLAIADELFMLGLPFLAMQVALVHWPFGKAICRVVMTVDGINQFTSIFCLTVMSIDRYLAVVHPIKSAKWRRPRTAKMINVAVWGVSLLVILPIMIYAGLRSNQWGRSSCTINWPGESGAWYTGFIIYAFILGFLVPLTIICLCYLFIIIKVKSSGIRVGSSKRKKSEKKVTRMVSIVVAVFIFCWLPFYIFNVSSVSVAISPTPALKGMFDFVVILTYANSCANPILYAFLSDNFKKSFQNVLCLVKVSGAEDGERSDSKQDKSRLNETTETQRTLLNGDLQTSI
T1 sequence (P30874 whole entry): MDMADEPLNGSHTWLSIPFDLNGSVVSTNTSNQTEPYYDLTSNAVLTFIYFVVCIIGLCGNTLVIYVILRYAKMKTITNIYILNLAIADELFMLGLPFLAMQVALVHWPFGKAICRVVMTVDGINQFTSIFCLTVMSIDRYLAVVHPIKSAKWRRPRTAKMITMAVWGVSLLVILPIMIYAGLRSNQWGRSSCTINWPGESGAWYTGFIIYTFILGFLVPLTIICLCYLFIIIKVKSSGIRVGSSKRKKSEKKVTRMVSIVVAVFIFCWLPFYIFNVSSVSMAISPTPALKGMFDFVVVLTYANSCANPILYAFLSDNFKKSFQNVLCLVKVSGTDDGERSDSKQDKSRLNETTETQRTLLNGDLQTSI
Somatostatin receptor type 4, sequence (P31391 whole entry): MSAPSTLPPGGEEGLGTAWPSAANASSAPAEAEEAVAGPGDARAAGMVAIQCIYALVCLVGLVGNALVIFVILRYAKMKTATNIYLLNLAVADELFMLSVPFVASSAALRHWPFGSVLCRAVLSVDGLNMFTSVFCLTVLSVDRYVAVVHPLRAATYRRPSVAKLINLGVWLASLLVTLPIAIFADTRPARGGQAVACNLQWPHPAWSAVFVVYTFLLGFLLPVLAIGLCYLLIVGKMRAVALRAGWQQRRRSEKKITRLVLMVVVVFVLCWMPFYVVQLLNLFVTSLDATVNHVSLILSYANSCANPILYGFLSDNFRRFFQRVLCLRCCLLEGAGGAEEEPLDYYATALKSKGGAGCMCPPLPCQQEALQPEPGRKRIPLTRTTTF
Somatostatin receptor type 1, sequence (P30872 whole entry): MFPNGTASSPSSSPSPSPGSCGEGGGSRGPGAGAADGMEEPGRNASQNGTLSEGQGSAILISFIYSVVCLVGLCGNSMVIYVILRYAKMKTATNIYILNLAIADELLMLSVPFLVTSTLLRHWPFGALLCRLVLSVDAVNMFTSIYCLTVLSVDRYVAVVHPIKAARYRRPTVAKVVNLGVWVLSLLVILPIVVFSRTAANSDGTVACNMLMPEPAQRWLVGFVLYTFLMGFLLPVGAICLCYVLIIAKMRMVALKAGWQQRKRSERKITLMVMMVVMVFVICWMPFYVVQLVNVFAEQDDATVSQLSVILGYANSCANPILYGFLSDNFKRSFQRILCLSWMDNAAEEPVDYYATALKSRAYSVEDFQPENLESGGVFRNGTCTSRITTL
Somatostatin receptor type 5, sequence (P35346 whole entry): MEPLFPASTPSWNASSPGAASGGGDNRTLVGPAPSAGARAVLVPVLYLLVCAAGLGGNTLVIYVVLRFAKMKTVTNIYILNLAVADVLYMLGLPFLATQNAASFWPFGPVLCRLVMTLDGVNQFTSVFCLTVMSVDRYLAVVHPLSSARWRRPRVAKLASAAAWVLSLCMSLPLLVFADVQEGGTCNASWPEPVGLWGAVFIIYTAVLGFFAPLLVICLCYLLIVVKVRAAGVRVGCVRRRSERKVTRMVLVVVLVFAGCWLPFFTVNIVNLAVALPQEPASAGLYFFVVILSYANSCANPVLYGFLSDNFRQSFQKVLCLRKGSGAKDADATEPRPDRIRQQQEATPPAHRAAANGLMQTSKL
Somatostatin receptor type 3, sequence (P32745 whole entry): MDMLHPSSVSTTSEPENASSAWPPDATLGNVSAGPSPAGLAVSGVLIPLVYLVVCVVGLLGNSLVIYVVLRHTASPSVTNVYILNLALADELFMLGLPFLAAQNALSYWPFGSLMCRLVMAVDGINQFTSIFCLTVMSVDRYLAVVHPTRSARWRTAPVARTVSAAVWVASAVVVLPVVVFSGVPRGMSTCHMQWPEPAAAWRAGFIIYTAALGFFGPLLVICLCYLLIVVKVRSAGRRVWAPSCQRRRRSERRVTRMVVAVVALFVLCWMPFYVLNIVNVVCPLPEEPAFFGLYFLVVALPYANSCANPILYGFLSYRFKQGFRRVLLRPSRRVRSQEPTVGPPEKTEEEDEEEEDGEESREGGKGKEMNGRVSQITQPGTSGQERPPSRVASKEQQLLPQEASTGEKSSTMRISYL

Molecule | IC50 [1] [µM] | IC50 ([2]; ccl39) [µM] | IC50 [3] [µM] | IC50 [4] [µM] | IC50 ([5]; cho-k1) [µM] | ID/g [6, 8] [%] | other results
GALLIUM OXODOTREOTIDE | 0.0002 | > 1 | 0.3 | 0.377 | > 10 | – | –
C[C@@H](O)[C@H](NC(=O)[C@@H]1CSSC[C@H](NC(=O)[C@H](Cc2ccccc2)NC[C@]2(O)OC[C@H](O)[C@@H](O[C@@H]3O[C@@H](CO)[C@@H](O)[C@H](O)[C@@H]3O)[C@@H]2O)C(=O)N[C@@H](Cc2ccc(O)c(I)c2)C(=O)N[C@H](Cc2c[nH]c3ccccc23)C(=O)N[C@@H](CCCCN)C(=O)N[C@@H]([C@@H](C)O)C(=O)N1)C(=O)O | – | – | – | – | – | 11.2 | –
C[C@@H](O)[C@H](CO)NC(=O)[C@@H]1CSSC[C@H](NC(=O)[C@H](N)Cc2ccccc2)C(=O)N[C@@H](Cc2ccc(O)c([125I])c2)C(=O)N[C@H](Cc2c[nH]c3ccccc23)C(=O)N[C@@H](CCCCN)C(=O)N[C@@H]([C@@H](C)O)C(=O)N1 | – | – | – | – | – | – | EC50 [7]: 0.001 µM
C[C@@H](O)[C@H](CO)NC(=O)[C@@H]1CSSC[C@H](NC(=O)[C@@H](Cc2ccccc2)NC[C@]2(O)OC[C@H](O)[C@@H](O[C@@H]3O[C@@H](CO)[C@@H](O[C@@H]4O[C@@H](CO)[C@@H](O)[C@H](O)[C@@H]4O)[C@H](O)[C@@H]3O)[C@@H]2O)C(=O)N[C@@H](Cc2ccc(O)c(I)c2)C(=O)N[C@H](Cc2c[nH]c3ccccc23)C(=O)N[C@@H](CCCCN)C(=O)N[C@@H]([C@@H](C)O)C(=O)N1 | 0.0011 | 0.21 | > 1 | 0.11 | > 10 | – | –
C[C@@H](O)[C@H](NC(=O)[C@@H]1CSSC[C@H](NC(=O)[C@@H](Cc2ccccc2)NC[C@]2(O)OC[C@H](O)[C@@H](O[C@@H]3O[C@@H](CO)[C@@H](O)[C@H](O)[C@@H]3O)[C@@H]2O)C(=O)N[C@@H](Cc2ccc(O)c(I)c2)C(=O)N[C@H](Cc2c[nH]c3ccccc23)C(=O)N[C@@H](CCCCN)C(=O)N[C@@H]([C@@H](C)O)C(=O)N1)C(=O)O | 0.00078 | 0.757 | 0.797 | 0.21 | > 10 | – | –
C[C@@H](O)[C@H](NC(=O)[C@@H]1CSSC[C@H](NC(=O)[C@@H](Cc2ccccc2)NC[C@]2(O)OC[C@H](O)[C@@H](O[C@@H]3O[C@@H](CO)[C@@H](O[C@@H]4O[C@@H](CO)[C@@H](O)[C@H](O)[C@@H]4O)[C@H](O)[C@@H]3O)[C@@H]2O)C(=O)N[C@@H](Cc2ccc(O)c(I)c2)C(=O)N[C@H](Cc2c[nH]c3ccccc23)C(=O)N[C@@H](CCCCN)C(=O)N[C@@H]([C@@H](C)O)C(=O)N1)C(=O)O | 0.00095 | 0.823 | 0.823 | 0.327 | > 10 | – | –
C[C@@H](O)[C@H](CO)NC(=O)[C@@H]1CSSC[C@H](NC(=O)[C@H](Cc2ccccc2)NC[C@]2(O)OC[C@H](O)[C@@H](O)[C@@H]2O)C(=O)N[C@@H](Cc2ccc(O)c(I)c2)C(=O)N[C@H](Cc2c[nH]c3ccccc23)C(=O)N[C@@H](CCCCN)C(=O)N[C@@H]([C@@H](C)O)C(=O)N1 | – | – | – | – | – | 8.7 | –
C[C@@H](O)[C@H](NC(=O)[C@@H]1CSSC[C@H](NC(=O)[C@H](N)Cc2ccccc2)C(=O)N[C@@H](Cc2ccc(O)c(I)c2)C(=O)N[C@H](Cc2c[nH]c3ccccc23)C(=O)N[C@@H](CCCCN)C(=O)N[C@@H]([C@@H](C)O)C(=O)N1)C(=O)O | – | – | – | – | – | 21.2 | –
C[C@@H](O)[C@H](NC(=O)[C@@H]1CSSC[C@H](NC(=O)[C@@H](Cc2ccccc2)NC[C@@]2(O)OC[C@@H](O)[C@@H](O)[C@@H]2O)C(=O)N[C@@H](Cc2ccc(O)c(I)c2)C(=O)N[C@H](Cc2c[nH]c3ccccc23)C(=O)N[C@@H](CCCCN)C(=O)N[C@@H]([C@@H](C)O)C(=O)N1)C(=O)O | 0.002 | > 1 | 1.03 | 0.521 | > 1 | – | –
C[C@@H](O)[C@H](CO)NC(=O)[C@@H]1CSSC[C@H](NC(=O)[C@@H](Cc2ccccc2)NC[C@]2(O)OC[C@H](O)[C@@H](O[C@@H]3O[C@@H](CO)[C@@H](O[C@@H]4O[C@@H](CO)[C@@H](O)[C@H](O)[C@@H]4O)[C@H](O)[C@@H]3O)[C@@H]2O)C(=O)N[C@@H](Cc2ccc(O)c([123I])c2)C(=O)N[C@H](Cc2c[nH]c3ccccc23)C(=O)N[C@@H](CCCCN)C(=O)N[C@@H]([C@@H](C)O)C(=O)N1 | – | – | – | – | – | – | EC50 [7]: 0.00101 µM
C[C@@H](O)[C@H](NC(=O)[C@@H]1CSSC[C@H](NC(=O)[C@@H](Cc2ccccc2)NC(=O)CN2CCN(CC(=O)O)CCN(CC(=O)O)CCN(CC(=O)O)CC2)C(=O)N[C@@H](Cc2ccc(O)cc2)C(=O)N[C@H](Cc2c[nH]c3ccccc23)C(=O)N[C@@H](CCCCN)C(=O)N[C@@H]([C@@H](C)O)C(=O)N1)C(=O)O | – | – | – | – | – | – | IC50 [2]: > 1 µM; IC50 [5]: > 10 µM
C[C@@H](O)[C@H](NC(=O)[C@@H]1CSSC[C@H](NC(=O)[C@@H](Cc2ccccc2)NC(=O)CCS[C@@H]2O[C@@H](CO)[C@@H](O)[C@H](O)[C@@H]2O)C(=O)N[C@@H](Cc2ccc(O)c(I)c2)C(=O)N[C@H](Cc2c[nH]c3ccccc23)C(=O)N[C@@H](CCCCN)C(=O)N[C@@H]([C@@H](C)O)C(=O)N1)C(=O)O | – | 0.398 | 0.356 | 0.31 | > 1 | – | –
C[C@@H](O)[C@H](CO)NC(=O)[C@@H]1CSSC[C@H](NC(=O)[C@H](Cc2ccccc2)NC[C@]2(O)OC[C@H](O)[C@@H](O[C@@H]3O[C@@H](CO)[C@@H](O)[C@H](O)[C@@H]3O)[C@@H]2O)C(=O)N[C@@H](Cc2ccc(O)c(I)c2)C(=O)N[C@H](Cc2c[nH]c3ccccc23)C(=O)N[C@@H](CCCCN)C(=O)N[C@@H]([C@@H](C)O)C(=O)N1 | – | – | – | – | – | 5.2 | –
C[C@@H](O)[C@H](NC(=O)[C@@H]1CSSC[C@H](NC(=O)[C@@H](Cc2ccccc2)NC[C@H]2O[C@H](O)[C@H](O)[C@@H](O)[C@@H]2O)C(=O)N[C@@H](Cc2ccc(O)c(I)c2)C(=O)N[C@H](Cc2c[nH]c3ccccc23)C(=O)N[C@@H](CCCCN)C(=O)N[C@@H]([C@@H](C)O)C(=O)N1)C(=O)O | – | – | – | – | – | 20.5 | –
C[C@@H](O)[C@H](NC(=O)[C@@H]1CSSC[C@H](NC(=O)[C@H](Cc2ccccc2)NC[C@]2(O)OC[C@H](O)[C@@H](O[C@@H]3O[C@@H](CO)[C@@H](O[C@@H]4O[C@@H](CO)[C@@H](O)[C@H](O)[C@@H]4O)[C@H](O)[C@@H]3O)[C@@H]2O)C(=O)N[C@@H](Cc2ccc(O)c(I)c2)C(=O)N[C@H](Cc2c[nH]c3ccccc23)C(=O)N[C@@H](CCCCN)C(=O)N[C@@H]([C@@H](C)O)C(=O)N1)C(=O)O | – | – | – | – | – | 25.1 | –
C[C@@H](O)[C@H](CO)NC(=O)[C@@H]1CSSC[C@H](NC(=O)[C@@H](N)Cc2ccccc2)C(=O)N[C@@H](Cc2ccc(O)c(I)c2)C(=O)N[C@H](Cc2c[nH]c3ccccc23)C(=O)N[C@@H](CCCCN)C(=O)N[C@@H]([C@@H](C)O)C(=O)N1 | – | – | – | – | – | – | ID/g ([6]; tested as the 125I-labelled form): 5.5%
C[C@@H](O)[C@H](NC(=O)[C@@H]1CSSC[C@H](NC(=O)[C@@H](Cc2ccccc2)NC(=O)CCS[C@@H]2O[C@@H](CO)[C@H](O)[C@H](O)[C@@H]2O)C(=O)N[C@@H](Cc2ccc(O)c(I)c2)C(=O)N[C@H](Cc2c[nH]c3ccccc23)C(=O)N[C@@H](CCCCN)C(=O)N[C@@H]([C@@H](C)O)C(=O)N1)C(=O)O | – | 0.491 | 0.482 | 0.413 | > 1 | – | –
C[C@@H](O)[C@@H]1NC(=O)[C@H](CCCCN)NC(=O)[C@@H](Cc2c[nH]c3ccccc23)NC(=O)[C@H](Cc2ccc(O)c(I)c2)NC(=O)[C@@H](NC(=O)[C@@H](Cc2ccccc2)NC[C@]2(O)OC[C@H](O)[C@@H](O)[C@@H]2O)CSSC[C@@H](C(=O)N[C@H](CO)[C@@H](C)O)NC1=O | 0.0022 | 0.357 | 0.837 | 0.064 | > 1 | – | –
EDOTREOTIDE YTTRIUM | – | – | > 10 | – | > 10 | – | –
C[C@@H](O)[C@H](CO)NC(=O)[C@@H]1CSSC[C@H](NC(=O)[C@@H](Cc2ccccc2)NC[C@]2(O)OC[C@H](O)[C@@H](O[C@@H]3O[C@@H](CO)[C@@H](O)[C@H](O)[C@@H]3O)[C@@H]2O)C(=O)N[C@@H](Cc2ccc(O)c(I)c2)C(=O)N[C@H](Cc2c[nH]c3ccccc23)C(=O)N[C@@H](CCCCN)C(=O)N[C@@H]([C@@H](C)O)C(=O)N1 | 0.0012 | 0.243 | > 1 | 0.075 | > 10 | – | –
C[C@@H](O)[C@H](CO)NC(=O)[C@@H]1CSSC[C@H](NC(=O)[C@H](Cc2ccccc2)NC[C@]2(O)OC[C@H](O)[C@@H](O[C@@H]3O[C@@H](CO)[C@@H](O[C@@H]4O[C@@H](CO)[C@@H](O)[C@H](O)[C@@H]4O)[C@H](O)[C@@H]3O)[C@@H]2O)C(=O)N[C@@H](Cc2ccc(O)c(I)c2)C(=O)N[C@H](Cc2c[nH]c3ccccc23)C(=O)N[C@@H](CCCCN)C(=O)N[C@@H]([C@@H](C)O)C(=O)N1 | – | – | – | – | – | 4.9 | –
